M1 ag: M1 muscarinic receptor agonists, primary screen, CHO-M1 cells, Fluo-4 calcium, agonist mode | AID 626, 2007 | 64,000 tested, 3% active | B-score at 10 µM | Muscarinic acetylcholine receptor M1 | Fluo-4 calcium fluorescence; hits give high values;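 active = fluorescence rise, raw or as B-score row- and column-corrected plate score, outside the 99.7% band of its plate's samples, either direction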
hDAT+cocaine: changed hDAT dopamine uptake under cocaine IC80, either direction, primary screen, cocaine antagonist project, cell-based, LLC-PK1 hDAT, [14C]-dopamine uptake, MLSMR; Sodium-dependent dopamine transporter (Homo sapiens), Q01959; LLC-PK1 hDAT cells, [14C]-dopamine uptake with cocaine IC80; actives deviate in either direction; B-score at 10 µM; 110,000 tested, 1.3% active;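 active = Z score or B-score, a plate-position-corrected score, falls beyond the plate's 99.7% confidence bounds, in either direction; inactive = both scores lie inside the 99.7% bounds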;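 also: scored against the spread of the other compound wells on the same plate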
HEK293 NFkB inh: inhibitors of PMA/ionomycin-induced NF-kB reporter, primary screen, antigen receptor NF-kB inhibitor project, cell-based, HEK-293 luciferase reporter, luminescence. HEK-293 NF-kB luciferase reporter. inhibition, % at 3 µM. 62,000 tested, 0.21% active. AID 465, 2006;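 active = inhibition above the mean of all tested compounds plus 3 SD, cut at about 40% in these data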;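 also: 0% = stimulated DMSO wells and 100% = 10 µM reference inhibitor 5653914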
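Timing: 1 h pretreatment, 16 h stimulation, 37 °C; system: HEK-293 cells with stable firefly luciferase reporter driven by four HIV NF-kB elements; doses: 3 µM once, 0.30% DMSO; measured by: luciferase luminescence; control set: DMSO and 10 µM reference inhibitor; repeats: single test; reagent: PMA plus ionomycin mix as NF-kB-activating stimulus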
M1 antagonist: antagonists of rat M1 muscarinic receptor | Muscarinic acetylcholine receptor M1 (Rattus norvegicus), P08482 | CHO-M1 cells, Fluo-4 calcium, ACh EC80 antagonist mode; hits give low values | B-score at 10 µM | 64,000 tested, 3.4% active | AID 628, 2007;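 active = calcium fluorescence response, raw or row-and-column corrected B-score, differing from the plate sample mean either way at a set confidence level, mostly lower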
BAP1 inh: inhibitors of BAP1 deubiquitinase, primary screen, biochemical, Ub-AMC fluorescence, kinetic | recombinant BAP1, Ub-AMC hydrolysis fluorescence kinetic; hits give low values | calls only at 20 µM | 72,000 tested, 0.48% active;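 active = activity remaining at or below 50% of control, provided the compound also passes the data quality filters; inactive = the rest, including low values that fail the filters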;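 also: 100% = DMSO wells rate and 0% = substrate alone blank rate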
Target sequence (Q92560 whole entry, looked up): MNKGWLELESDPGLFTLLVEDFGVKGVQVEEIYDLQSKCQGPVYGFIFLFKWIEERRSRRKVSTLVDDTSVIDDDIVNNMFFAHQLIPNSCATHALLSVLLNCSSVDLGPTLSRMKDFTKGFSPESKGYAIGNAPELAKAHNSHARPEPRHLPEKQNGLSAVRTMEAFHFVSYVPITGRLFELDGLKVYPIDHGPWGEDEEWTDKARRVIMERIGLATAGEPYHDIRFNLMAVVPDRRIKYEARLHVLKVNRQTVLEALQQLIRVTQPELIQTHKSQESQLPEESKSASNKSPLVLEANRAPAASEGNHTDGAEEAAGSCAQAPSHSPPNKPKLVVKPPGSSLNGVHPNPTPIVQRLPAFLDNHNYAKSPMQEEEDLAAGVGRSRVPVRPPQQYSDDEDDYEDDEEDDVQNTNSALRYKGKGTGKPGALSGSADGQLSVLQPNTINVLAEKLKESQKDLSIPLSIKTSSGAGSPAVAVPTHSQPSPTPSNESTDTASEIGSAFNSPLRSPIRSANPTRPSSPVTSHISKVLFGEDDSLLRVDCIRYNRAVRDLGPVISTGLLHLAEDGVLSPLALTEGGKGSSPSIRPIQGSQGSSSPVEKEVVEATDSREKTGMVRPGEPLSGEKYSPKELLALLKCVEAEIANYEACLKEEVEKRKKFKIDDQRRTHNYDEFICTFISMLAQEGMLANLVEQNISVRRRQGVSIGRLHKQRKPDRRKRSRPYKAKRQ
D1 mod: D1 CRE-luciferase signal change, two-sided – cell-based, HEK293 D1, dopamine EC30, D1 allosteric modulator project, primary screen | B-score at 10 µM | D(1A) dopamine receptor (Homo sapiens), P21728 | dopamine EC30 potentiation; actives deviate in either direction | 58,000 tested, 5.9% active;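 active = luminescence count or its row- and column-corrected plate score outside the 99.7% band of the plate's sample wells, on either side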
D1 PAM confirm: D1 receptor positive allosteric modulators, retest, confirmation, cell-based, HEK293 D1, CRE-luciferase, duplicate; 2,200 tested, 88% active; shares compounds with D1 mod; dopamine EC30 potentiation; hits give high values; luminescence at 10 µM; AID 642, 2007;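 active = luminescence in either of two replicates above the same-plate mean plus 3 SD of the low-dose dopamine control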
D1 ag no DA: D1 receptor agonism without dopamine, confirmation, mechanism study for D1 allosteric modulator project, cell-based, HEK293 D1, CRE-luciferase, secondary assay 1; shares compounds with D1 mod; luminescence, no dopamine; hits give high values; luminescence at 10 µM; 1,900 tested, 0.8% active; AID 646, 2007; in the data active = luminescence above about 3900
Isoprot counter: counter-screen for D1 modulators: isoproterenol response in HEK293 cells; 2,200 tested, 63% active; shares compounds with D1 mod; HEK293 D1 CRE-luciferase, isoproterenol EC30 counter-screen; calls only at 10 µM;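 active = luminescence in either replicate above plate mean of wells with a partly effective reference agonist dose plus 3 SD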;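 also: isoproterenol raises cAMP through native beta-adrenoceptor Gs so signal bypasses D1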
Numbers without * were called inactive; i = inactive; x = not tested or not shown; + = active, no number. Sampled rows, rich in hits. Any-hit rate of the full collection: about 7.2%.

SMILES	M1 ag	hDAT+cocaine	HEK293 NFkB inh	M1 antagonist	BAP1 inh	D1 mod	D1 PAM confirm	D1 ag no DA	Isoprot counter
O=C(Nc1sc2c(c1C(=O)NCc1cccnc1)CCCC2)c1ccco1	-0.576	0.489	-3.8	-0.512	i	11.8*	17940*	1360	+
COc1cccc(NC(=O)CSc2nnc(-c3ccoc3C)n2-c2ccccc2)c1	x	-0.0692	x	x	x	x	x	x	x
COc1cc2[nH]c(=S)n(CC3CCCO3)c(=O)c2cc1OC (centres undefined)	-0.0657	1.05	-4.2	0.569	i	1.92	x	x	x
CCC(=O)N1CCCc2cc(S(=O)(=O)N3CCCc4ccccc43)ccc21	-0.551	0.203	6.4	0.673	i	0.121	x	x	x
Cc1nnc(SCc2cc(=O)oc3cc(O)ccc23)s1	x	x	x	x	i	x	x	x	x
CCOc1ccccc1NC(=O)C1=C(C)NC(=S)NC1c1cccc(Cl)c1 (centres undefined)	x	x	x	x	i	x	x	x	x
CCOC(=O)CSc1ncnc2c1cnn2-c1ccc(C)cc1	-0.614	0.794	11.6	-0.506	x	-0.984	x	x	x
FC(F)(F)c1cc(-c2ccco2)nc(-n2nc(C(F)(F)F)cc2C2CC2)n1	0.678	-0.00113	21.6	0.0444	i	5.25*	5828	1672	+
CC1CCc2nc(NCCO)nc(C(F)(F)F)c2C1 (centres undefined)	-0.386	-0.35	8.7	0.201	i	7.48*	13160*	1232	+
Cc1cc(C)nc(SCC(=O)N2c3ccccc3Sc3ccc(C(F)(F)F)cc32)n1	x	x	x	x	i	x	x	x	x
CCOC(=O)c1ccccc1NC(=O)c1cn(CC)c2nc(C)ccc2c1=O	0.964	x	9.7	-0.327	i	4.95*	4076	892	i
c1ccc(-c2nc3nonc3c3nc4ccccc4n23)cc1	-0.699	-0.578	0.1	-0.885	i	0.799	x	x	x
CCOC(=O)c1sc(NC(=O)CSc2nnc3c4ccccc4n(CC)c3n2)nc1C	-1.08	x	x	-0.257	i	-0.454	x	x	x
CCS(=O)(=O)Nc1ccc(I)cc1	x	x	x	x	i	x	x	x	x
Cc1ccc(CNc2oc(-c3ccco3)nc2C#N)cc1	0.0312	x	14.6	0.177	x	26.9*	18284*	1756	+
OC1CCCN(c2c3c(nc4cc(-c5cccc(Cl)c5)nn24)CCC3)C1 (centres undefined)	-0.301	1.72	12.5	-0.168	x	3.35*	16460*	1624	+
O=C(Nc1ccc2oc(-c3ccc(F)cc3)nc2c1)c1cccc([N+](=O)[O-])c1	x	x	x	x	i	x	x	x	x
COc1cccc(-c2cc(C(F)(F)F)nc(NCc3ccco3)n2)c1	0.0425	-0.704	13.8	0.746	i	3.01*	7368*	x	+
Cc1cc2c(cc1Cl)N1CCS(=O)(=O)N=C1S2	x	x	x	x	i	x	x	x	x
CC(=O)N/C(N)=N\c1nc2cc(C)ccc2o1	x	x	x	x	i	x	x	x	x
CCSc1nc(-c2ccco2)ccc1C#N	-0.0894	0.255	7.1	0.355	x	2.66*	6188*	1560	i
COc1ccc2nc(C)c3c(c2c1)OC(C)C3 (centres undefined)	-1.59	-0.0962	2.1	-0.0164	i	-1.88	x	x	x
O=C(c1cccc(Cl)c1)N1CCN(c2ccc(F)cc2)CC1	x	x	x	x	i	x	x	x	x
Cc1cc(NCCCn2ccnc2)n2c(nc3ccccc32)c1C#N	-0.614	-0.0183	18.7	0.0853	x	3.87*	7832*	1564	i
CCCc1cc(C(N)=O)c(NC(=O)c2ccco2)s1	-0.00799	0.0475	-3.3	-1.22	i	5.03*	10424*	1588	+
SMILES	M1 ag	hDAT+cocaine	HEK293 NFkB inh	M1 antagonist	BAP1 inh	D1 mod	D1 PAM confirm	D1 ag no DA	Isoprot counter
COc1ccc(C(=O)Nc2ccc(-c3nc4cc(C)cc(C)c4o3)cc2)cc1[N+](=O)[O-]	x	x	x	x	i	x	x	x	x
CCOC(=O)c1c(NC(=O)Cc2cccs2)sc(C(=O)N2CCCCC2)c1C	-0.211	0.828	6.8	0.0283	i	12*	17816*	1812	+
N#Cc1c(N)nc(SCc2ccncc2)c(C#N)c1-c1cccs1	-1.19	-0.00599	31.2	-0.059	x	6.49*	8108*	1716	+
CCC(=O)Nc1ccc2nc(SCc3c(C)cc(C)c(C(C)=O)c3C)sc2c1	x	x	x	x	i	x	x	x	x
CCOC(=O)C1=C(C)NC2=C(C(=O)CC(c3ccccc3)C2)C1c1cccnc1 (centres undefined)	x	x	x	x	i	x	x	x	x
COc1ccc(Nc2cc(C)nc(N3CCOCC3)n2)cc1	-0.29	1.81	-21.1	-0.499	i	3.55*	8656*	1964	+
COC(=O)c1c(NC(=O)CN2CCN(C(=O)c3ccco3)CC2)c2c(C)cccc2n1C	2.49	-0.784	11.2	-0.834	i	-0.605	x	x	x
Cc1ccc(-c2nnc3n2N=C(c2ccccc2Br)CS3)cc1	0.449	1.36	15.9	0.242	i	16.4*	15256*	1688	+
Cc1noc(C)c1CSc1nc2sc3c(c2c(=O)n1C)CCCC3	x	0.852	x	x	x	x	x	x	x
CCc1nc(NCCCn2ccnc2)c2oc3ccccc3c2n1	-0.645	0.804	15.4	0.0991	i	5.53*	13664*	x	+
Cc1nc(N)nc2c1CCCC2	x	0.733	x	x	x	x	x	x	x
C=CCSc1nc(N)c(C#N)c(-c2ccc(C)cc2)c1C#N	-0.172	-0.654	15.7	0.055	x	3.15*	4628	1776	i
COc1ccc(Nc2oc(-c3cccs3)nc2C#N)cc1	-0.431	-0.153	x	0.381	i	8.11*	16196*	1612	+
COc1ccc(-c2ccc(=O)n(CC(=O)Nc3cccc(O)c3)n2)cc1OC	-0.437	0.339	13.4	0.00709	i	28.7*	4824	1660	i
CCCC(=O)c1cc2c(cc1NC(=O)c1cccs1)OCCO2	x	0.742	x	x	x	x	x	x	x
